According to ChEMBL document CHEMBL4513216, “Probing the Open Global Health Chemical Diversity Library for Multistage-Active Starting Points for Next-Generation Antimalarials” (ACS Infect Dis, 2020):

Test: Toxicity liver stage against HepG2, at 10uM
Type: cell-based
Parameters: test concentration 10 uM, cell line HepG2-A16-CD81EGFP
Conditions: human, HepG2-A16-CD81EGFP cells; read-out: INHIBITION
Summary of the method: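 Uninfected HepG2-A16-CD81EGFP cells, 3 × 10^3 per well, 1536-well, plated on prespotted compound at 10 μM final, parasite-free screening media added to match infected plates; puromycin 10 μM positive, DMSO 0.5% negative; run in parallel with 48 h PbLuc assay at 37 °C, 5% CO2; viability by CellTiter-Glo luminescence, normalized to controls.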
With `O=C(CN1CCOCC1)Nc1ncc(Br)cc1Br` the cytotoxicity at 10 µM was 10.2%. With `C1CN(CCN2CCOCC2)CCN1` the cytotoxicity at 10 µM was -11.5%. `CC(C)(C)CNC[C@H]1Cn2c(-c3ccccc3)cnc2CO1` showed a cytotoxicity at 10 µM of -9.14%. Work on `O=C(O)CCn1ccc(=O)c2ccccc21` yielded a cytotoxicity at 10 µM of 0.148%. `Cc1csc(C(=O)NCCn2nc(-n3cncn3)ccc2=O)c1` gave a cytotoxicity at 10 µM of 2.06%. Compound `Cc1c(Cl)cccc1S(=O)(=O)N1CCC(S(=O)(=O)c2nncn2C)CC1` has a cytotoxicity at 10 µM of 1.06%. `COc1ccc(CC(=O)N2CCc3nc(C(=O)N(C)C)sc3CC2)cc1` showed a cytotoxicity at 10 µM of 15.8%. `Cc1noc(C[C@@H]2COC[C@H]3CN(C(=O)C4=CCCC4)C[C@@H]23)n1` showed a cytotoxicity at 10 µM of -0.91%. In the case of `O=C(CCn1ccc2cc(Br)ccc21)/N=c1\[nH]nc(C2CCCO2)s1` (stereo not drawn), the cytotoxicity at 10 µM is reported as -2.31%. With `CN(C)c1ccc(-c2cc(=O)n3c(n2)CCCCC3)cc1` the cytotoxicity at 10 µM was -13.1%. With `c1coc(CN2Cc3nccn3CC(Cn3cncn3)C2)c1` (stereo not drawn) the cytotoxicity at 10 µM was -7.18%. `Cc1cccc(N2CC(c3nnc(N)s3)CC2=O)c1` (stereo not drawn) gave a cytotoxicity at 10 µM of 3.79%. Compound `CCN1CCCC(O)(CN(C)Cc2ccc(C)o2)C1` (stereo not drawn) has a cytotoxicity at 10 µM of -3.65%. Compound `CCn1nccc1CN(C)C(=O)Cn1cc2c(n1)c(C)nn2CC` has a cytotoxicity at 10 µM of 15.4%. For `COCc1nc(N(C)C)ncc1C(=O)Nc1cc(C)cc(C)c1`, the cytotoxicity at 10 µM was 6.89%. For `Cc1nn(C)c2c(NCc3cccnc3)nc(C3CC3)nc12`, the cytotoxicity at 10 µM was -9.84%. Work on `CC(=O)N[C@H]1CCO[C@@H](c2cccc(NC(=O)c3ccc(=O)[nH]n3)c2)C1` yielded a cytotoxicity at 10 µM of 4.46%. With `CCC(=O)N1CCCC1(C)c1nc(C)no1` (stereo not drawn) the cytotoxicity at 10 µM was 1.34%. With `c1ccc2ncc(CC3CCNC3)cc2c1` (stereo not drawn) the cytotoxicity at 10 µM was -1.67%. Work on `Cc1nc(C2CCCN(C(=O)c3ccncc3)C2)c2sccn12` (stereo not drawn) yielded a cytotoxicity at 10 µM of -10.4%. Work on `Cn1nc(C2CN(S(C)(=O)=O)C2)c2nccnc21` yielded a cytotoxicity at 10 µM of -13.2%. Work on `CO[C@H]1CN(Cc2ccc(F)c(F)c2)C[C@@]12CCCO2` yielded a cytotoxicity at 10 µM of -5.52%. Compound `CCc1noc(C)c1C(=O)N1CCC(c2[nH]ncc2S(C)(=O)=O)C1` (stereo not drawn) has a cytotoxicity at 10 µM of -6.94%. In the case of `O=C(c1ccc(Cl)cc1)N1CCn2c(nn(-c3ccc(Cl)cc3)c2=O)C1`, the cytotoxicity at 10 µM is reported as 10.9%. Work on `CC(C)NC1CCN(CCc2ccc3c(c2)CCO3)CC1` yielded a cytotoxicity at 10 µM of -21.8%. Compound `COc1ccc(Cl)cc1CCNC(=O)N(C)CC1CCOC1` (stereo not drawn) has a cytotoxicity at 10 µM of 7.17%. For `CCc1nnc(CS(=O)(=O)c2ccc(C)cc2)n1C`, the cytotoxicity at 10 µM was 7.05%. `CNC(=O)c1cccc(CN2CCN(c3ccncc3)CC2)c1` gave a cytotoxicity at 10 µM of -19.7%. `FC(F)(F)c1cc(C2CCCN(Cc3cccnc3)C2)n[nH]1` (stereo not drawn) showed a cytotoxicity at 10 µM of -45.7%. `CN1CCN(CCNC(=O)C(OC2CCCC2)c2ccccc2)CC1` (stereo not drawn) gave a cytotoxicity at 10 µM of -9.43%. `COC(=O)c1ccc(OCC(=O)N(C)Cc2ccsc2)c(OC)c1` showed a cytotoxicity at 10 µM of 5.98%. With `Cc1ccc(C(=O)N2CCSCC2)cc1NC(=O)NCC1CCC1` the cytotoxicity at 10 µM was 3.07%. With `COC(=O)CNC(=O)C(C)Oc1ccccc1C(F)(F)F` (stereo not drawn) the cytotoxicity at 10 µM was 6.08%. `O=C(CC1CN(Cc2ccccc2)CCO1)NC1CCSCC1` (stereo not drawn) gave a cytotoxicity at 10 µM of -15.1%. With `CCNC(=O)N1CCC(NC(=O)NCCCc2cccc(F)c2)C1` (stereo not drawn) the cytotoxicity at 10 µM was -47.5%. With `CCCNC(=O)CNc1ccccc1OCCC(=O)OC` the cytotoxicity at 10 µM was 8.95%. In the case of `O=C(NCC1(c2ccc(F)cc2)CCC1)N1CCC2(CCOCC2)C1`, the cytotoxicity at 10 µM is reported as 3.73%. Work on `O=C(NCC1(O)CCOC1)NCC1(c2ccccc2Cl)CCC1` (stereo not drawn) yielded a cytotoxicity at 10 µM of -50.8%. In the case of `COc1ccnc(N2CCN(C(=O)CCc3cnn(C)c3)CC2)n1`, the cytotoxicity at 10 µM is reported as 8.72%. With `Cn1ncnc1NS(=O)(=O)c1ccccc1` the cytotoxicity at 10 µM was 8.26%. With `O=C(CCc1cccc(Cl)c1)NS(=O)(=O)Cc1ccon1` the cytotoxicity at 10 µM was 8.76%. `c1ccc(-c2noc(CN3CCC(c4ccn[nH]4)CC3)n2)cc1` showed a cytotoxicity at 10 µM of -1.19%. Compound `Cc1ccccc1C(=O)Nc1cnn(CC(=O)NC2CCCC2)c1` has a cytotoxicity at 10 µM of -18.4%. For `COC(=O)C(C)(C)NC(=O)C1CC(=O)N(C)C1` (stereo not drawn), the cytotoxicity at 10 µM was -8.92%. `Cc1nc(C)c(C(=O)N2CCC(Nc3cccnc3)CC2)s1` showed a cytotoxicity at 10 µM of -6.75%. Compound `O=C(CCc1cscn1)NS(=O)(=O)c1ccc2ccccc2c1` has a cytotoxicity at 10 µM of -13.1%. `CCC(=O)N1CCC2(C=C(C(=O)N3CCCC3)c3ccccc32)CC1` gave a cytotoxicity at 10 µM of -92.8%. With `Cc1cc(CN2CC[C@@H]3O[C@@H](c4nnc(C)o4)C[C@H]3C2)no1` the cytotoxicity at 10 µM was -103%. For `O=C(C1CCOC1)N1C[C@H]2CN(Cc3cccc(F)c3)C(=O)[C@H]2C1` (stereo partly drawn), the cytotoxicity at 10 µM was -106%. With `O=c1c(-c2ccnc(N3CCCC[C@@H]3CO)n2)cnc2sccn12` the cytotoxicity at 10 µM was -10.3%. Work on `CCn1ncnc1CN1CCC(CNC(=O)c2ccccc2C#N)C1` (stereo not drawn) yielded a cytotoxicity at 10 µM of 13.2%. In the case of `COc1ccc(F)cc1-n1cnc(CCNC(C)=O)c1`, the cytotoxicity at 10 µM is reported as 13.7%. Compound `O=S(=O)(NCc1ccccc1)Nc1ccc(-n2cncn2)cc1` has a cytotoxicity at 10 µM of 4.44%. `COc1cccc(N2CCN(Cc3cccc(CCN)c3)CC2=O)c1` showed a cytotoxicity at 10 µM of -1.42%. `CN1CCC(NCC2(O)CCCN(Cc3ccccc3F)C2=O)CC1` (stereo not drawn) gave a cytotoxicity at 10 µM of -12.2%. `CCCc1ccc(CN2CCC3(CC2)CNC(=O)C3)o1` gave a cytotoxicity at 10 µM of -3.71%. `OCCN(Cc1ccccc1)Cc1nc(-c2ccc3c(c2)OCO3)no1` gave a cytotoxicity at 10 µM of 4.74%. `CCc1cc(N2CCC(N3CCSCC3)CC2)n2nccc2n1` gave a cytotoxicity at 10 µM of 0.998%. With `CC[C@H]1COCCN1C(=O)CCCn1nnc(-c2ccc(F)cc2)n1` the cytotoxicity at 10 µM was 13.4%. `O=C(O)c1cccc(N2CCC(Oc3cccc(F)c3)CC2)n1` showed a cytotoxicity at 10 µM of -44.1%. In the case of `CN(Cc1cccc(-n2cccn2)c1)Cc1c[nH]cn1`, the cytotoxicity at 10 µM is reported as 5.67%. Compound `Cc1ccc2c(-c3nc4c([nH]3)CCNC4C(=O)O)cccc2n1` (stereo not drawn) has a cytotoxicity at 10 µM of -3.15%. Compound `O=C(O)c1ccccc1C1CCN(C2CCN(c3ccccc3)CC2)C1` (stereo not drawn) has a cytotoxicity at 10 µM of -14.5%. With `CCC(CO)N(Cc1cccnc1)C(=O)c1ccc(C)[nH]c1=O` (stereo not drawn) the cytotoxicity at 10 µM was -3.95%. `CCN1CCC(Cn2ccc3c(OC)c(OC)ccc3c2=O)C1` (stereo not drawn) gave a cytotoxicity at 10 µM of -4.7%. In the case of `CC(C)N1CCC2(CC1)CC(=O)N(Cc1cc(F)cc(F)c1)C2`, the cytotoxicity at 10 µM is reported as 9.03%. For `CC(=O)N1CCC(N2CCOC(CC3CCCCC3)C2)CC1` (stereo not drawn), the cytotoxicity at 10 µM was 6.46%. Compound `CN(C)C(=O)Cc1ccc(-c2cccc3c2CCNC3)cc1` has a cytotoxicity at 10 µM of 2.28%. In the case of `COc1ccc(C(=O)N2C[C@@H](O)[C@H](NCc3cnc(C)cn3)C2)cc1`, the cytotoxicity at 10 µM is reported as 3.34%. `CC(=O)CCCC(=O)N(Cc1ccsc1)CC(C)C` gave a cytotoxicity at 10 µM of -50.3%. `CCc1ccccc1-c1cc(OC)nc(N)n1` gave a cytotoxicity at 10 µM of -3.3%. In the case of `Cc1ncc(CN2CCC(CNS(=O)(=O)C3CC3)C2)cn1` (stereo not drawn), the cytotoxicity at 10 µM is reported as 2.84%. In the case of `Cn1cccc1-c1cc(C(=O)NCCCc2csc(N)n2)[nH]n1`, the cytotoxicity at 10 µM is reported as -8.9%. Compound `Cc1ncccc1OC1(C(=O)NCCNc2ccccc2)CCNCC1` has a cytotoxicity at 10 µM of -12.4%. `CCOCCn1c(=O)[nH]c2cc(C(=O)N(C)Cc3nc(C)cs3)ccc21` gave a cytotoxicity at 10 µM of -10.6%. For `CC(C)(C)C(Cn1cccn1)NC(=O)c1ccco1` (stereo not drawn), the cytotoxicity at 10 µM was -5.5%. `CCC(CCN)n1ccc(C(F)(F)F)n1` (stereo not drawn) gave a cytotoxicity at 10 µM of -11.2%. Work on `COCCOc1ccccc1C(=O)N(C)Cc1ncc(C)c(OC)c1C` yielded a cytotoxicity at 10 µM of -1.61%. In the case of `CC(C)c1n[nH]c(C2CN(Cc3nnc(C4CC4)n3C)CCO2)n1` (stereo not drawn), the cytotoxicity at 10 µM is reported as -10.3%. `CN(C)CCn1c2c(ccc1=O)CC(NCc1cccnc1)CC2` (stereo not drawn) gave a cytotoxicity at 10 µM of 14.4%. In the case of `Cc1cccc(CN2Cc3[nH]nc(COc4cccnc4)c3C2)n1`, the cytotoxicity at 10 µM is reported as 0.288%. `c1cncc(COCc2nnc3n2CCN(Cc2ccoc2)C3)c1` showed a cytotoxicity at 10 µM of -11.2%. With `CN1C[C@@H]2CC[C@H]1CN(C(=O)COCc1nc3ccc(F)cc3[nH]1)C2` the cytotoxicity at 10 µM was -1.88%.
